According to ChEMBL document CHEMBL3046830, “Isolation and identification of secondary metabolites of Clitocybe nuda responsible for inhibition of zoospore germination of Phytophthora capsici” (2012):
Calls of active or inactive are those of the source. The calls are words filed in the database; no cut-off is given here.

What was measured:
Format in all cases: functional
[1] = test system: Phytophthora capsici; assay: Antimicrobial activity against Phytophthora capsici PCM81 assessed as zoospore germination at 500 ppm at 24 degC for 8 hr
Method in brief: (§1)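 P. capsici PCM81 sporangia grown 5 days on 10% V8 agar at 24 °C under a 12 h light–dark cycle. Zoospores released in sterile water for 1 day at 24 °C, then chilled at 4 °C for 1 h. The suspension is mixed 1:1 with the sample in a cavity slide and kept moist; a distilled-water mix is the control. Germination is scored after 8 h at 24 °C, counting 100 spores × 4 replicates, with the experiment run twice and analysed by Duncan's test.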

[2] = test system: Phytophthora capsici; assay: Antimicrobial activity against Phytophthora capsici PCM81 assessed as zoospore germination at 1000 ppm at 24 degC for 8 hr; method in brief: as §1
[3] = test system: Phytophthora capsici; assay: Antimicrobial activity against Phytophthora capsici PCM81 assessed as inhibition of zoospore germination at 500 mg/L at 24 degC for 8 hr; conditions: for inhibition at 500 µg/mL: PCM81, 8 h; method in brief: as §1
[4] = test system: Phytophthora capsici; assay: Antimicrobial activity against Phytophthora capsici PCM81 assessed as zoospore germination at 100 ppm at 24 degC for 8 hr; method in brief: as §1

O=Cc1c[nH]c2ccccc12 [3-FORMYLINDOLE] was tested, and the Activity [1] was 0%, the Activity [2] was 0% and the inhibition [3] was “Active”. It also gave an Activity [4] of 57%.
COCC1=C(C)C(=O)C=C(OC)C1=O gave an Activity [1] of 3%, an Activity [2] of 0% and an inhibition at 500 µg/mL [3] of 97%. For the same molecule, the Activity [4] was 65%.
In the case of O=CC1=CC=C(O)OC1, the Activity [1] was 14.5%, the Activity [2] was 0% and the inhibition at 500 µg/mL [3] was 86%. For the same molecule, the Activity [4] was 77%.
